ChEMBL document CHEMBL6134794, “Anti-Schistosomal activity and ADMET properties of 1,2,5-oxadiazinane-containing compound synthesized by visible-light photoredox catalysis” (RSC Med Chem, 2024)
Calls of active or inactive are those of the source. The rule behind the calls is not given here.

How the values were obtained:
Schistosoma mansoni [1] = assay: Anti-schistosomal activity against adult male Schistosoma mansoni assessed as motility by measuring pairing and varied movement intensity using viability scale at 10 uM incubated for 1 hr by inverted microscopic analysis; format: functional
Schistosoma mansoni [2] = assay: Anti-schistosomal activity against adult male Schistosoma mansoni assessed as motility by measuring pairing and varied movement intensity using viability scale at 10 uM incubated for 120 hrs by inverted microscopic analysis; format: functional
[3] = Apparent permeability in human Caco-2 cells at 25 uM incubated for 2 hrs by LC-MS/MS analysis; format: ADME, cell-based
Procedure, shortened: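 Compound at 25 µM in HBSS added to the apical side of cultured Caco-2 monolayers in transwells, with HBSS plus 1% BSA on the basolateral side. After 2 h both compartments were collected, acetonitrile-treated and centrifuged. Supernatants were quantified by LC-MS/MS and Papp calculated. "High" class means Papp above that of propranolol.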

[4] = Cardiotoxicity in human iPSC-CM cells assessed as effect on pulse waveform by measuring calcium ion influx at 0.2 uM incubated for 60 mins by fluorescent indicator analysis; format: toxicity, cell-based; conditions: 1 h
Procedure, shortened: (§1)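 Human iPS cell-derived cardiomyocytes were seeded at 30,000 cells/well on gelatin and maintained 9 days. Cells were then stained with a Ca²⁺-sensitive cardiotoxicity dye kit. Ca²⁺ transients were recorded on an FDSS kinetic imager before and after compound addition.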

[5] = Cardiotoxicity in human iPSC-CM cells assessed as decrease in beat interval by measuring calcium ion influx at 2 uM incubated up to 30 mins by fluorescent indicator analysis; format: toxicity, cell-based; conditions: 0.5 h; procedure, shortened: as §1
Schistosoma mansoni [6] = assay: Anti-schistosomal activity against adult male Schistosoma mansoni assessed as motility by measuring measuring pairing and varied movement intensity using viability scale at 10 uM incubated for 24 hrs by inverted microscopic analysis; format: functional
[7] = Cardiotoxicity in human iPSC-CM cells assessed as effect on beat interval by measuring calcium ion influx at 2 uM measured within 60 mins by fluorescent indicator analysis; format: toxicity, cell-based; conditions: 1 h; procedure, shortened: as §1
[8] = Cardiotoxicity in human iPSC-CM cells assessed as effect on pulse waveform by measuring calcium ion influx at 20 uM incubated for 60 mins by fluorescent indicator analysis; format: toxicity, cell-based; conditions: 1 h; procedure, shortened: as §1
[9] = Stability of the compound at pH 1.2 at 5 uM assessed as compound remaining incubated for 1 hrs by LC-MS/MS analysis relative to control; format: physicochemical; conditions: buffer, read-out: Stability
Procedure, shortened: (§2)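 Compound at 5 μM in pH 1.2 dissolution test solution 1 or in PBS pH 7.4, held at 37 °C for 0, 1 and 5 h. Reactions were quenched with acetonitrile and centrifuged. Parent remaining was quantified by LC-MS/MS as a percentage of the 0 h sample.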

Schistosoma mansoni [10] = assay: Anti-schistosomal activity against adult female Schistosoma mansoni assessed as motility by measuring full detachment with weak movement using viability scale at 10 uM incubated for 1 hr by inverted microscopic analysis; format: functional
Procedure, shortened: (§3)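 Adult worms freshly isolated from infected mice; cultured in RPMI 1640 with 5% FBS and penicillin/streptomycin, with or without compound (0.1, 1, 10 μM), at 37°C under 5% CO₂.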

[11] = Metabolic stability in mouse liver microsome assessed as compound remaining at 500 uM incubated for 10 mins in presence of NADPH and G6PDH by LC-MS/MS analysis; conditions: liver microsomes
Schistosoma mansoni [12] = assay: Anti-schistosomal activity against adult female Schistosoma mansoni assessed as motility by measuring full detachment with weak movement using viability scale at 10 uM incubated for 24 hrs by inverted microscopic analysis; format: functional
Schistosoma mansoni [13] = assay: Anti-schistosomal activity against adult male Schistosoma mansoni assessed as worm death at 10 uM incubated for 1 to 120 hrs by inverted microscopic analysis; format: functional, organism-based; conditions: time 1-120 hrs; procedure, shortened: as §3
[14] = Stability of the compound in PBS at pH 7.4 at 5 uM assessed as compound remaining incubated for 1 hr by LC-MS/MS analysis relative to control; format: physicochemical; conditions: read-out: Stability; procedure, shortened: as §2
[15] = Metabolic stability in human liver microsome assessed as compound remaining at 500 uM incubated for 60 mins in presence of NADPH and G6PDH by LC-MS/MS analysis; conditions: liver microsomes
[16] = Lipophilicity, logD of the compound in phosphate-buffered saline (PBS) at pH 7.4 at 100 uM incubated for 20 mins by UPLC analysis; format: physicochemical; conditions: buffer, pH 7.4, 20 min
Procedure, shortened: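 Compound at 100 μM final in PBS with 1% DMSO. logD (pH 7.4) was derived from UPLC (BEH C18) retention times against standards of known logD. Mobile phase was ammonium acetate/acetonitrile, 2–98% B over 1 min at 0.8 mL/min.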

HeLa [17] = assay: Cytotoxicity against human HeLa cells assessed as cell viability at 10 uM incubated for 48 hrs by absorbance based WST-8 assay (reference value: 100 %); format: functional; conditions: read-out: Activity
Procedure, shortened: (§4)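 HeLa cells seeded at 1,000 cells/well and exposed to compound at 10, 20 or 30 μM for 2 days. WST-8 absorbance was read at 405 nm. Viability is expressed relative to DMSO-treated wells (100%).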

Schistosoma mansoni [18] = assay: Anti-schistosomal activity against adult female Schistosoma mansoni assessed as motility by measuring full detachment with weak movement using viability scale at 10 uM incubated for 120 hrs by inverted microscopic analysis; format: functional
[19] = Metabolic stability in mouse liver microsome assessed as compound remaining at 500 uM incubated for 60 mins in presence of NADPH and G6PDH by LC-MS/MS analysis; conditions: liver microsomes
[20] = Stability of the compound at pH 1.2 at 5 uM assessed as compound remaining incubated for 5 hrs by LC-MS/MS analysis relative to control; format: physicochemical; conditions: buffer, read-out: Stability; procedure, shortened: as §2
[21] = Metabolic stability in human liver microsome assessed as compound remaining at 500 uM incubated for 10 mins in presence of NADPH and G6PDH by LC-MS/MS analysis; conditions: liver microsomes
[22] = Cardiotoxicity in human iPSC-CM cells assessed as effect on pulse waveform by measuring calcium ion influx at 2 uM incubated for 60 mins by fluorescent indicator analysis; format: toxicity, cell-based; conditions: 1 h; procedure, shortened: as §1
[23] = Cardiotoxicity in human iPSC-CM cells assessed as decrease in beat interval by measuring calcium ion influx at 20 uM incubated for 60 mins by fluorescent indicator analysis; format: toxicity, cell-based; conditions: 1 h; procedure, shortened: as §1
[24] = Cardiotoxicity in human iPSC-CM cells assessed as effect on beat intervals by measuring calcium ion influx at 0.2 uM incubated for 60 mins by fluorescent indicator analysis; format: toxicity, cell-based; conditions: 1 h; procedure, shortened: as §1
Schistosoma mansoni [25] = assay: Anti-schistosomal activity against adult female Schistosoma mansoni assessed as motility by measuring pairing and varied movement intensity using viability scale at 10 uM incubated for 120 hrs by inverted microscopic analysis; format: functional
[26] = Cardiotoxicity in human iPSC-CM cells assessed as effect on beat intervals by measuring calcium ion influx at 0.2 to 20 uM incubated for 60 mins by fluorescent indicator analysis; format: toxicity, cell-based; conditions: 1 h, dose 0.2-20 µM; procedure, shortened: as §1
[27] = Stability of the compound in PBS at pH 7.4 at 5 uM assessed as compound remaining incubated for 5 hrs by LC-MS/MS analysis relative to control; format: physicochemical; conditions: read-out: Stability; procedure, shortened: as §2
Schistosoma mansoni [28] = assay: Anti-schistosomal activity against adult female Schistosoma mansoni assessed as motility by measuring pairing and varied movement intensity using viability scale at 10 uM incubated for 24 hrs by inverted microscopic analysis; format: functional
HeLa [29] = assay: Cytotoxicity against human HeLa cells assessed as cell viability at 30 uM incubated for 48 hrs by absorbance based WST-8 assay (reference value: 100 %); format: functional; conditions: read-out: Activity; procedure, shortened: as §4
[30] = Cardiotoxicity in human iPSC-CM cells assessed as effect on pulse waveform by measuring calcium ion influx at 0.2 to 20 uM incubated for 60 mins by fluorescent indicator analysis; format: toxicity, cell-based; conditions: 1 h, dose 0.2-20 µM; procedure, shortened: as §1
Schistosoma mansoni [31] = assay: Anti-schistosomal activity against adult female Schistosoma mansoni assessed as worm death at 10 uM incubated for 1 to 120 hrs by inverted microscopic analysis; format: functional, organism-based; conditions: time 1-120 hrs; procedure, shortened: as §3
Schistosoma mansoni [32] = assay: Anti-schistosomal activity against adult female Schistosoma mansoni assessed as motility by measuring pairing and varied movement intensity using viability scale at 10 uM incubated for 1 hr by inverted microscopic analysis; format: functional

For `O=C(C1CCCCC1)N1CON2CCc3ccccc3C2C1` (stereo not given), which Activity (Schistosoma mansoni [1]) is on record?
Its Activity is 3.

What about the Activity (Schistosoma mansoni [2]) of the same compound?
The Activity was 3.

And the Papp at 2 h, 25 µM [3]?
The Papp at 2 h, 25 µM was 30.5 ×10⁻⁶ cm/s.

And the Activity [4]?
The Activity was “Non-toxic”.

What about the Activity [5] of the same compound?
The Activity was “Toxic”.

What about the Activity (Schistosoma mansoni [6]) of the same compound?
Its Activity is 3.

And the Activity [7]?
Its Activity is “Non-toxic”.

And the Activity [8]?
Its Activity is “Non-toxic”.

And the remaining at 1 h, 5 µM [9]?
The remaining at 1 h, 5 µM was 95.1%.

What about the Activity (Schistosoma mansoni [10]) of the same compound?
Its Activity is 2.

And the remaining at 10 min, 500 µM [11]?
The remaining at 10 min, 500 µM was 2.7%.

And the Activity (Schistosoma mansoni [12])?
Its Activity is 2.

What about the Activity (Schistosoma mansoni [13]) of the same compound?
The Activity was “inactive”.

And the remaining at 1 h, 5 µM [14]?
Its remaining at 1 h, 5 µM is 95.2%.

And the remaining at 1 h, 500 µM [15]?
The remaining at 1 h, 500 µM was 5.9%.

And the logD [16]?
Its logD is 4.1.

What about the viability at 10 µM (HeLa [17]) of the same compound?
Its viability at 10 µM is 93.1%.

And the Activity (Schistosoma mansoni [18])?
Its Activity is 2.3.

And the remaining at 1 h, 500 µM [19]?
Its remaining at 1 h, 500 µM is 0.2%.

What about the remaining at 5 h, 5 µM [20] of the same compound?
The remaining at 5 h, 5 µM was 94.9%.

What about the remaining at 10 min, 500 µM [21] of the same compound?
The remaining at 10 min, 500 µM was 47.3%.

What about the Activity [22] of the same compound?
Its Activity is “Non-toxic”.

And the Activity [23]?
The Activity was “Toxic”.

What about the Activity [24] of the same compound?
Its Activity is “Non-toxic”.

What does the source list for `O=C(C1CCCCC1)N1CC(=O)N2CCc3ccccc3C2C1` (stereo not given) [PRAZIQUANTEL]?
Activity (Schistosoma mansoni [1]): 3.7; Activity (Schistosoma mansoni [25]): 3.3; Activity (Schistosoma mansoni [2]): 3.3; Papp at 2 h, 25 µM [3]: 37.3 ×10⁻⁶ cm/s; Activity [26]: Non-toxic; Activity (Schistosoma mansoni [6]): 3.7; remaining at 1 h, 5 µM [9]: 93.1%; remaining at 5 h, 5 µM [27]: 100%; Activity (Schistosoma mansoni [28]): 3.3; viability at 30 µM (HeLa [29]): 97.1%; Activity (Schistosoma mansoni [13]): inactive; Activity [30]: Non-toxic; remaining at 1 h, 5 µM [14]: 103%; Activity (Schistosoma mansoni [31]): inactive; Activity (Schistosoma mansoni [32]): 3.7; remaining at 5 h, 5 µM [20]: 95%
